One assay addresses Mu-type opioid receptor (Mus musculus, UniProt P42866). Description: Displacement of [3H]DAMGO from mu opioid receptor in mouse whole brain without cerebellum. Background: In a radioligand displacement assay an active substance lowers the binding of a labelled ligand.
For assay [1], the target named is Delta-type opioid receptor (Mus musculus, UniProt P32300). Description: Displacement of [3H]DPDPE from delta opioid receptor in mouse whole brain without cerebellum.
Assay [2] has as its target Kappa-type opioid receptor (Cavia porcellus, UniProt P41144). The assay is described as follows: Displacement of [3H]U69593 from kappa opioid receptor in guinea pig cerebellum.
In assay [3] the target is T1, Delta-type opioid receptor (Homo sapiens, UniProt P41143). Description: Agonist activity at human delta opioid receptor expressed in CHO cells assessed as stimulation of [35S]-GTPgammaS binding relative to DPDPE. Format: functional, cell-based.
T1 sequence (P41143 whole entry): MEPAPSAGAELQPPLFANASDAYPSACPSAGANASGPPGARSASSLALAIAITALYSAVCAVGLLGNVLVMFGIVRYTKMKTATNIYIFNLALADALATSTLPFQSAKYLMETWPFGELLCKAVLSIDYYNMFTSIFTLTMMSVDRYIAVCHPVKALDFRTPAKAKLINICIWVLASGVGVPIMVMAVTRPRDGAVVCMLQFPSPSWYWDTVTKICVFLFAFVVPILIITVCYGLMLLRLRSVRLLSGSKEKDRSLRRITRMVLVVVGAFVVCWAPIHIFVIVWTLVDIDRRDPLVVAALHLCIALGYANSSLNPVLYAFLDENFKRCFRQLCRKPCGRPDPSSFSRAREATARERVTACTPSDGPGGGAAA
Assay [4] has as its target T2, Kappa-type opioid receptor (Homo sapiens, UniProt P41145). Description: Agonist activity at human kappa opioid receptor expressed in CHO cells assessed as stimulation of [35S]-GTPgammaS binding relative to U69593. The class given is functional, cell-based. For orientation: GTPγS resists hydrolysis and so accumulates on activated G proteins.
For another assay, the system named is Mus musculus. The assay is described as follows: Analgesic activity in sc dosed mouse assessed as inhibition of acetic acid-induced writhing response treated 15 mins before acetic acid challenge measured after 10 mins. Format: functional. In outline:
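Test agent given s.c. to mice; 15 min later, 0.6% acetic acid i.p. at 10 mL/kg. After a 10 min delay, abdominal constrictions were counted over the next 10 min. 8 mice per group; group means ± SEM; ED50 taken from the dose-response. Statistics by one-way ANOVA with Bonferroni test versus vehicle.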
On the technique in general: Writhing tests count abdominal constrictions after an irritant is injected.

The target of assay [5] is T1, Delta-type opioid receptor. Description: Agonist activity at human delta opioid receptor expressed in CHO cells assessed as stimulation of [35S]-GTPgammaS binding. The class given is functional, cell-based.
Assay [6] deals with T2, Kappa-type opioid receptor. Description: Agonist activity at human kappa opioid receptor expressed in CHO cells assessed as stimulation of [35S]-GTPgammaS binding. The class given is functional, cell-based.

SMILES strings stand for the structures. Some results are limits rather than exact numbers.

Chain of Kappa-type opioid receptor (Cavia porcellus, UniProt P41144) (P41144 whole entry): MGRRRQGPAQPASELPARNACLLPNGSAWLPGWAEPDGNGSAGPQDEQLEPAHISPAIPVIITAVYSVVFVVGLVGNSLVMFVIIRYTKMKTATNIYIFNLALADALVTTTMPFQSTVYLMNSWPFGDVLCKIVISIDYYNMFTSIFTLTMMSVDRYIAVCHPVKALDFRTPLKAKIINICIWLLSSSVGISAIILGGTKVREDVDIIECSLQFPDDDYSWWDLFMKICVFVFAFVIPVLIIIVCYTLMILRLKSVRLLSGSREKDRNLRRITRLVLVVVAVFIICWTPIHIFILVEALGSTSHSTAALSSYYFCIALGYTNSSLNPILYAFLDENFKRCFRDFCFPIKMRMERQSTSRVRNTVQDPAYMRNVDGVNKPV
Chain of Delta-type opioid receptor (Mus musculus, UniProt P32300) (P32300 whole entry): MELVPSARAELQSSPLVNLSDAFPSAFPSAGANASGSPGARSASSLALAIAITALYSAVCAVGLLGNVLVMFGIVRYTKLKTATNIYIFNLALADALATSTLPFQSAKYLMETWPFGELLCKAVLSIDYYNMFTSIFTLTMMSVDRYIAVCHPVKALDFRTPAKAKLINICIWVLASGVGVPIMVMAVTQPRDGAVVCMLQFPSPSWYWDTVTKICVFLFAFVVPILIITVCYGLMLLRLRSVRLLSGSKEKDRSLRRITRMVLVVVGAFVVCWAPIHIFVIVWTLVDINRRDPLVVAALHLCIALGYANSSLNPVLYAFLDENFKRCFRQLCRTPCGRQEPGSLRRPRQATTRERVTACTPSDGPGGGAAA
T2 sequence (P41145 whole entry): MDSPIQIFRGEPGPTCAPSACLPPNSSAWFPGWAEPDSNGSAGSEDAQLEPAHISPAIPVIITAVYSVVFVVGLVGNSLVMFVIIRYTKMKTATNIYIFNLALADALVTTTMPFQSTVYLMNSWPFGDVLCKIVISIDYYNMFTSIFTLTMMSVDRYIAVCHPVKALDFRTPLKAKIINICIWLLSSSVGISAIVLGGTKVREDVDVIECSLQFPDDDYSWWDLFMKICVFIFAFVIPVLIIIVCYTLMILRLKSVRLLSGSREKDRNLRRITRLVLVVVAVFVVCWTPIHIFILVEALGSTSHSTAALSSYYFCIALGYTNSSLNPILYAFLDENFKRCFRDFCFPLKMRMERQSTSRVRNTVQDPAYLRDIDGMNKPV
Chain of Mu-type opioid receptor (P42866 whole entry): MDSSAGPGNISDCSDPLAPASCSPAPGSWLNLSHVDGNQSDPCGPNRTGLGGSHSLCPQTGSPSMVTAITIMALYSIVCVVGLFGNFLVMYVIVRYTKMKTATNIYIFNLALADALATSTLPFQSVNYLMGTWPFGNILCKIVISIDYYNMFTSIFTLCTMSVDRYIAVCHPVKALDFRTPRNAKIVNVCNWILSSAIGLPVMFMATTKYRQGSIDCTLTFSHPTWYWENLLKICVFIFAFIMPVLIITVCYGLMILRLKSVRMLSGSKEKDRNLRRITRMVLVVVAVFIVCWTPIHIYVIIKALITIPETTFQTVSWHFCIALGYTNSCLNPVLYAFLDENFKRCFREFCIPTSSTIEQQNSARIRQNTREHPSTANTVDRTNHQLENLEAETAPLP

Regarding `C[C@@]1(c2cccc(O)c2)O[C@@H]2N3[C@H]1O[C@@](C)(c1cccc(O)c1)[C@@H]3O[C@@]2(C)c1cccc(O)c1` (relative stereo), the Ki (on Mu-type opioid receptor; in assay [1]; in assay [2]) was greater than 1000 nM each time.

With `C[C@@]1(c2cccc(O)c2)O[C@@H]2N3[C@H](CO[C@H]31)O[C@]2(C)c1cccc(O)c1` (relative stereo), the inhibitory constant (Ki) (at Mu-type opioid receptor; in assay [1]; in assay [2]) was greater than 1000 nM throughout.

`C[C@@]1(c2cccc(O)c2)O[C@@H]2N3[C@H]1O[C@](C)(c1cccc(O)c1)[C@@H]3O[C@@]2(C)c1cccc(O)c1` (relative stereo): the Ki (commonly a dissociation constant, usually derived from enzyme kinetics or from competition with a known ligand) at Mu-type opioid receptor was 652 nM; in assay [1], greater than 1000 nM; in assay [2], 667 nM.

As to `COc1cccc([C@@]2(C)O[C@@H]3N4[C@H](CO[C@H]42)O[C@@]3(C)c2cccc(O)c2)c1` (relative stereo), the inhibition constant (Ki) on Mu-type opioid receptor was greater than 1000 nM; in assay [1], greater than 1000 nM; in assay [2], 52.8 nM.

On to `C[C@@]1(c2cccc(O)c2)O[C@H]2CO[C@@H]3N2[C@H]1O[C@]3(C)c1cccc(O)c1` [listing 1 of 2 here], for which the Emax – broadly, the maximal effect, on the per cent scale that the assay sets – is 23.4% in assay [3] and 96.8% in assay [4]. Also, the Activity result in the assay with Mus musculus was “Dose-dependent effect”.

For `C[C@@]1(c2cccc(O)c2)O[C@H]2CO[C@@H]3N2[C@H]1O[C@]3(C)c1cccc(O)c1` [listing 2 of 2 here], the values for the inhibition constant (Ki) (on Mu-type opioid receptor; in assay [1]; in assay [2]) were greater than 1000 nM, greater than 1000 nM and 4.63 nM, respectively. Besides, the EC50 (usually the concentration at which the effect is half-maximal) in assay [5] was determined as 83.7 nM; in assay [6] it was 50.3 nM. Moreover, the median effective dose (ED50) (as a rule, the dose that gives a 50% effect, or the effect in half of the subjects) with Mus musculus stood at 3.5 mg/kg.

On to `C[C@@]1(c2cccc(O)c2)O[C@H]2CO[C@@H]3N2[C@H]1O[C@]3(C)c1cccc(O)c1` (relative stereo) [listing 1 of 2 here], for which the Ki is greater than 1000 nM at Mu-type opioid receptor, greater than 1000 nM in assay [1] and 6.09 nM in assay [2]. Also, the EC50 in assay [6] is 97.5 nM.

Take `C[C@@]1(c2cccc(O)c2)O[C@H]2CO[C@@H]3N2[C@H]1O[C@]3(C)c1cccc(O)c1` (relative stereo) [listing 2 of 2 here]: in assay [4], the Emax was 98.2%.

Consider `C[C@@]1(c2cccc(O)c2)O[C@H]2CO[C@@H]3N2[C@H]1O[C@@]3(C)c1cccc(O)c1` (relative stereo), for which the values for the Ki (at Mu-type opioid receptor; in assay [1]; in assay [2]) were 735 nM, greater than 1000 nM and 793 nM, respectively.

Turning to `COc1cccc([C@]2(C)O[C@H]3CO[C@@H]4N3[C@H]2O[C@]4(C)c2cccc(OC)c2)c1` (relative stereo), the Ki (at Mu-type opioid receptor; in assay [1]; in assay [2]) was greater than 1000 nM each time.

Take `COc1cccc([C@]2(C)O[C@H]3CO[C@@H]4N3[C@H]2O[C@]4(C)c2cccc(O)c2)c1` (relative stereo): the Ki (at Mu-type opioid receptor; in assay [1]; in assay [2]) was greater than 1000 nM throughout.

As for `C[C@@]1(c2cccc(O)c2)O[C@H]2CO[C@H]3CO[C@@H]1N32` (relative stereo), the Ki (at Mu-type opioid receptor; in assay [1]; in assay [2]) was greater than 1000 nM throughout.

For `C[C@]1(c2cccc(O)c2)O[C@H]2CO[C@H]3CO[C@@H]1N32` (relative stereo), the Ki (on Mu-type opioid receptor; in assay [1]; in assay [2]) was greater than 1000 nM in each case.

As to `C[C@]1(c2cccc(O)c2)O[C@H]2CO[C@@H]3N2[C@H]1O[C@]3(C)c1cccc(O)c1` (relative stereo), the Ki (at Mu-type opioid receptor; in assay [1]; in assay [2]) was greater than 1000 nM in each case.

Regarding `CC1(c2cccc(O)c2)OC2COC3N2C1OC3(C)c1cccc(O)c1` (stereo not given), the Ki was 293 nM at Mu-type opioid receptor, 651 nM in assay [1] and greater than 1000 nM in assay [2].

Take `C[C@@]1(c2cccc(O)c2)O[C@@H]2N3[C@H]1O[C@](C)(c1cccc(O)c1)[C@@H]3O[C@]2(C)c1cccc(O)c1` (relative stereo): the figures for the Ki (on Mu-type opioid receptor; in assay [1]; in assay [2]) were 928 nM, greater than 1000 nM and greater than 1000 nM, respectively.

Source of the values: ChEMBL document CHEMBL3352010, “Synthesis and Pharmacology of a Novel κ Opioid Receptor (KOR) Agonist with a 1,3,5-Trioxazatriquinane Skeleton” (ACS Med Chem Lett, 2014).
